ChEMBL document CHEMBL3286380, “Design and synthesis of lupeol analogues and their glucose uptake stimulatory effect in L6 skeletal muscle cells” (Bioorg Med Chem Lett, 2014)
Calls of active or inactive are those of the source. The calls are words filed in the database; no cut-off is given here.

Tests used:
L6 [1] = assay: Increase in 2-[3H]-deoxyglucose uptake in rat L6 cells at 10 uM after 16 hrs by scintillation counting analysis (reference value: 0%); format: functional
HepG2 = assay: Potentiation of insulin-stimulated 2-[3H]-deoxyglucose uptake in human HepG2 cells at 10 uM treated for 16 hrs followed by incubation for 3 hrs in serum free medium and insulin stimulation for 20 mins by scintillation counting analysis; format: functional, cell-based
Outline: (§1)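 Cells (L6 myotubes, 3T3-L1 adipocytes or HepG2 hepatic cells) treated with compound (10 µM) for 16 h, last 3 h serum-free, with or without insulin (100 nM, 20 min) before glucose uptake. Reported as fold stimulation over basal control; mean ± SE of three independent experiments, each in triplicate.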

[2] = molecular target: T1, Insulin receptor substrate 1 (Rattus norvegicus) (UniProt P35570); assay: Increase in IRS-1-mediated Akt phosphorylation in rat L6 cells at 10 uM treated for 16 hrs followed by incubation for 3 hrs in serum free medium and insulin stimulation for 20 mins by Western blot analysis; format: cell-based
T1 sequence (whole entry): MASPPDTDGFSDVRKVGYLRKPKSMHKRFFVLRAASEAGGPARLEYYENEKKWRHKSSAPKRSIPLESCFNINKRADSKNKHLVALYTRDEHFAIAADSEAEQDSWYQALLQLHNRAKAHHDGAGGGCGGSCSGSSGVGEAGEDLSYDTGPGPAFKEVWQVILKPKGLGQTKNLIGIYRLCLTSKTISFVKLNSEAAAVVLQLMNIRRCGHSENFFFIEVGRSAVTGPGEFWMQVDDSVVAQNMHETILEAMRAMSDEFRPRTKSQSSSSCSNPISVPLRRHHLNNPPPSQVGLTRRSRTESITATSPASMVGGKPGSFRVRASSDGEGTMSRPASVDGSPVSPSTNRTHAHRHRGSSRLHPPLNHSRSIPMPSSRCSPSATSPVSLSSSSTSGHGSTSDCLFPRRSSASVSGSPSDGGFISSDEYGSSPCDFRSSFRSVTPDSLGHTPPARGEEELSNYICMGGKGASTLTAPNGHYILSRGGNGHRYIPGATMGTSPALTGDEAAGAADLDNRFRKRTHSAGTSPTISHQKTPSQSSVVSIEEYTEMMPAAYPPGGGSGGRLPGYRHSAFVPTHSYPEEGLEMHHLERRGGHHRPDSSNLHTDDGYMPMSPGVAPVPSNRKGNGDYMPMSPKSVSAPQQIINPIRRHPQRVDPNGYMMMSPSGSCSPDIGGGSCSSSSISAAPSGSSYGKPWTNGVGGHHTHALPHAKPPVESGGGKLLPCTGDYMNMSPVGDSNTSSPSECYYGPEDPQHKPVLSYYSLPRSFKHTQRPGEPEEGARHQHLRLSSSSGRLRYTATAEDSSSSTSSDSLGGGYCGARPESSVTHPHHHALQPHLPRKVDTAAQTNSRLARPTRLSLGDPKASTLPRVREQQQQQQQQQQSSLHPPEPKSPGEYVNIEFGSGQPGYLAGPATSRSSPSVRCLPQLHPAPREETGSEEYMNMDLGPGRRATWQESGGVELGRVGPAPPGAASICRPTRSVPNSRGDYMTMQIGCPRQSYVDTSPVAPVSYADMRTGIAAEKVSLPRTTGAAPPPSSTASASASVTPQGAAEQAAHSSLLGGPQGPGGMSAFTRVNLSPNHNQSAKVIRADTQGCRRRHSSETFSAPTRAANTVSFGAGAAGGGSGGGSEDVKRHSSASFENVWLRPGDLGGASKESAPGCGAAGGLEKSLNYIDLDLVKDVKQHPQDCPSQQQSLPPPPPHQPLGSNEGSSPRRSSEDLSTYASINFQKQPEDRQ
Outline: (§2)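 L6 myotubes were exposed to compound (10 μM) for 16 h, serum-free for the last 3 h. One subset then received insulin (100 nM) for 20 min. Cells were lysed and equal protein amounts were western blotted. Densitometry gave pIRβ/IRβ, pIRS-1/IRS-1 and pAKT/AKT ratios. Three independent experiments, mean SEM.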

L6 [3] = assay: Potentiation of insulin-stimulated 2-[3H]-deoxyglucose uptake in rat L6 cells at 10 uM treated for 16 hrs followed by incubation for 3 hrs in serum free medium and insulin stimulation for 20 mins by scintillation counting analysis in presence of PI3K inhibitor wortmannin; format: functional, cell-based
Outline: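 L6 myotubes were given compound (10 μM) for 16 h, with or without wortmannin (50 nM). Insulin treatment followed, then glucose uptake was measured. Values are expressed as fold stimulation over basal control.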

[4] = molecular target: 5'-AMP-activated protein kinase catalytic subunit alpha-1 (Rattus norvegicus) (UniProt P54645); assay: Effect on AMPK-alpha phosphorylation at Thr-172 residue in rat L6 cells at 10 uM after 16 hrs by immunoblot analysis; format: cell-based
Outline: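 L6 myotubes exposed to compound (10 µM) for 16 h, then lysed; western blot for phospho-AMPK (Thr-172), quantified by densitometry relative to total AMPK. Mean ± SEM of three independent experiments.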

L6 [5] = assay: Increase in 2-[3H]-deoxyglucose uptake in rat L6 cells after 16 hrs by scintillation counting analysis; format: functional, cell-based
Outline: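 Dose–response in L6 myotubes: vehicle (DMSO) or compound at 5, 10, 25 µM for 16 h before glucose uptake measurement; rosiglitazone 10 µM as positive control. Expressed as fold stimulation over control; mean ± SE of three independent experiments, each in triplicate.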

[6] = molecular target: T1, Insulin receptor substrate 1 (Rattus norvegicus); assay: Increase in IRS-1 phosphorylation in rat L6 cells at 10 uM treated for 16 hrs followed by incubation for 3 hrs in serum free medium and insulin stimulation for 20 mins by Western blot analysis; format: cell-based; outline: as §2
3T3-L1 = assay: Potentiation of insulin-stimulated 2-[3H]-deoxyglucose uptake in mouse 3T3L1 cells at 10 uM treated for 16 hrs followed by incubation for 3 hrs in serum free medium and insulin stimulation for 20 mins by scintillation counting analysis; format: functional, cell-based; outline: as §1
L6 [7] = assay: Potentiation of insulin-stimulated 2-[3H]-deoxyglucose uptake in rat L6 cells at 10 uM treated for 16 hrs followed by incubation for 3 hrs in serum free medium and insulin stimulation for 20 mins by scintillation counting analysis; format: functional, cell-based; outline: as §1
[8] = molecular target: T2, Solute carrier family 2, facilitated glucose transporter member 4 (Rattus norvegicus) (UniProt P19357); assay: Induction of GLUT4 translocation to cell surface in rat L6-GLUT4myc cells at 10 uM treated for 16 hrs followed by incubation for 3 hrs in serum free medium and insulin stimulation for 20 mins; format: cell-based
T2 sequence (whole entry): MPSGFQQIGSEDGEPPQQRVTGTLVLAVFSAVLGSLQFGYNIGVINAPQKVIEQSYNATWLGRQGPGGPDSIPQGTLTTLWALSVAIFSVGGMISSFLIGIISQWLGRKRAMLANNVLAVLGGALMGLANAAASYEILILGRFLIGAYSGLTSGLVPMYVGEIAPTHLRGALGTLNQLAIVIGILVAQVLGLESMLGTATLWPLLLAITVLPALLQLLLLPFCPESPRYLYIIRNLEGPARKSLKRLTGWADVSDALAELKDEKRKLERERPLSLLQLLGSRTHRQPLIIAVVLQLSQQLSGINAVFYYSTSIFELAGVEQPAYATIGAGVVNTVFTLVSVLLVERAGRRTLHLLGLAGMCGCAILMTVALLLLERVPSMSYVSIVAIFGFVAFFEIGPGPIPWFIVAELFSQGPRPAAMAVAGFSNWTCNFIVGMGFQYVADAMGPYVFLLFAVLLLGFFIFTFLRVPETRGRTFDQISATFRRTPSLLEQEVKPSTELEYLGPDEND
Outline: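 L6-GLUT4myc myotubes given compound (10 µM) for 16 h, the final 3 h in serum-free medium; a subset stimulated with insulin (100 nM) for 20 min before measuring surface GLUT4myc. Fold over basal control; mean ± SE, three independent experiments in triplicate.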

[9] = molecular target: Insulin receptor (Rattus norvegicus) (UniProt P15127); assay: Effect on IR-beta phosphorylation in rat L6 cells at 10 uM treated for 16 hrs followed by incubation for 3 hrs in serum free medium and insulin stimulation for 20 mins by Western blot analysis; format: cell-based; outline: as §2
L6 [10] = assay: Increase in 2-[3H]-deoxyglucose uptake in rat L6 cells at 10 uM after 16 hrs by scintillation counting analysis relative to lupeol; format: functional

Chain of 5'-AMP-activated protein kinase catalytic subunit alpha-1 (Rattus norvegicus) (P54645 whole entry): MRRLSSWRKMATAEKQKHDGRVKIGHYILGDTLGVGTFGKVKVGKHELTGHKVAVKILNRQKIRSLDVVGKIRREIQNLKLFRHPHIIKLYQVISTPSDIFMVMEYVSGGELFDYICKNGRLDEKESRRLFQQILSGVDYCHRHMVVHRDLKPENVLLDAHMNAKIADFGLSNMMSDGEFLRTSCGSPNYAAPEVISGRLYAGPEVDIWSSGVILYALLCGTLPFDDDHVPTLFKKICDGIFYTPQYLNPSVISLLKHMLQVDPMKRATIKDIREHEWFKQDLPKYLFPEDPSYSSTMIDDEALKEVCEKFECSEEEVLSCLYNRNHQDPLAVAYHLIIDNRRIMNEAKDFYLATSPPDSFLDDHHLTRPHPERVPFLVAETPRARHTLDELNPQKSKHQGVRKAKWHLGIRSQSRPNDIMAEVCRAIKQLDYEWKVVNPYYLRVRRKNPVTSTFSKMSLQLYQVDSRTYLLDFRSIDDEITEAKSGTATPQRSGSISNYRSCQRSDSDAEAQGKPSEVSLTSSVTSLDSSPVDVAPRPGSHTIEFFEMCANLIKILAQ
Chain of Insulin receptor (Rattus norvegicus) (P15127 27-759 limits assumed): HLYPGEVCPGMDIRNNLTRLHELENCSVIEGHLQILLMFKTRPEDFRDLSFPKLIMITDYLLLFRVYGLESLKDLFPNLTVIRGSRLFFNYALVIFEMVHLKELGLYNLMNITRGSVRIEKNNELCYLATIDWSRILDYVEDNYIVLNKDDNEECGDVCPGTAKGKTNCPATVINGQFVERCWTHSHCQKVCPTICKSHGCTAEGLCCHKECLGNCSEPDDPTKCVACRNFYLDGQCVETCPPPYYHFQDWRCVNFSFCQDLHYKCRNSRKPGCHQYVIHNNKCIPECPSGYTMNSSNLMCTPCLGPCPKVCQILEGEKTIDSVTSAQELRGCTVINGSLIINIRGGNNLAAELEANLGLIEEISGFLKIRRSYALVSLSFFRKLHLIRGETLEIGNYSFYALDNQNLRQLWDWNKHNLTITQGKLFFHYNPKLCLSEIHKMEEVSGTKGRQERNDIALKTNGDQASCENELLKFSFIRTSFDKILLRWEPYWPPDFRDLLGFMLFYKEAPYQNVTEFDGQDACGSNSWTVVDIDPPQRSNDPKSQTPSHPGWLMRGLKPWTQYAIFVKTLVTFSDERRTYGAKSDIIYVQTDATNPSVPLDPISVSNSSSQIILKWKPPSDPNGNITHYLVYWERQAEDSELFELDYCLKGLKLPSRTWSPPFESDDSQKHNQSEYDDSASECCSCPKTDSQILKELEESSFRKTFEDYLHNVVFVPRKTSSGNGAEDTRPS
Chain of Insulin receptor (Rattus norvegicus) (P15127 764-1383 limits assumed): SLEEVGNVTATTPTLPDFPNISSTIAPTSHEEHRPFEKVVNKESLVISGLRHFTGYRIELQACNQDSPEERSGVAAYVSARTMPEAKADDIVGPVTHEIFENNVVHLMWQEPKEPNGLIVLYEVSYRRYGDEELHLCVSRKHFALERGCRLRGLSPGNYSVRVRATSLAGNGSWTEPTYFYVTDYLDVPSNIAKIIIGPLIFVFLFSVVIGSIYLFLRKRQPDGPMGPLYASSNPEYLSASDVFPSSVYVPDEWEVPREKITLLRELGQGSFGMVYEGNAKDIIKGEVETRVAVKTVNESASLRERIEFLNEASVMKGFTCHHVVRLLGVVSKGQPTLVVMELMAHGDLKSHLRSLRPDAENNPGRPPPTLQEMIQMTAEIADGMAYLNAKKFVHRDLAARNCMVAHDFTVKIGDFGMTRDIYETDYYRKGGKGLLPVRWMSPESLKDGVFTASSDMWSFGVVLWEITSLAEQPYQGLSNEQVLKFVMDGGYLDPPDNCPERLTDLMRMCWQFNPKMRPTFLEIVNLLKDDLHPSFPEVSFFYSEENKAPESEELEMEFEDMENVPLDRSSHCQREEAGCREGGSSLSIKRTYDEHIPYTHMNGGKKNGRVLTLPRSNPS

Molecule `C=C(CO)[C@@H]1CC[C@]2(C)CC[C@]3(C)[C@H](CC[C@@H]4[C@@]5(C)CC[C@H](OC(C)=O)C(C)(C)[C@@H]5CC[C@]43C)[C@@H]12` has an Activity (L6 [1]) of 22.2%.

For `C=C(C=O)[C@@H]1CC[C@]2(C)CC[C@]3(C)[C@H](CC[C@@H]4[C@@]5(C)CC[C@H](OC(=O)CCc6ccc(Cl)cc6)C(C)(C)[C@@H]5CC[C@]43C)[C@@H]12`, the Activity (L6 [1]) was 0.5%.

With `C=C(C=O)[C@@H]1CC[C@]2(C)CC[C@]3(C)[C@H](CC[C@@H]4[C@@]5(C)CC[C@H](O)C(C)(C)[C@@H]5CC[C@]43C)[C@@H]12` the Activity (HepG2) was “Active”, the Activity [2] was “Active” and the Activity (L6 [3]) was “inactive”. For the same molecule, the Activity [4] was “inactive”, the Activity (L6 [1]) was 173.1% and the Activity (L6 [5]) was “Dose-dependent effect”. The EC50 (L6 [5]) was 4.2 µM, the Activity [6] was “Active” and the Activity (3T3-L1) was “Active”. For the same molecule, the Activity (L6 [7]) was “Active”, the Activity [8] was “Active” and the Activity [9] was “inactive”.

In the case of `CC1(C)[C@@H](OC(=O)CCc2ccc(Cl)cc2)CC[C@]2(C)[C@H]3CC[C@@H]4[C@H]5[C@H]([C@H]6C=NN(C(=O)CCc7ccc(Cl)cc7)C6)CC[C@]5(C)CC[C@@]4(C)[C@]3(C)CC[C@@H]12`, the Activity (L6 [1]) is reported as 2.8%.

`C=CCOCC(=C)[C@@H]1CC[C@]2(C)CC[C@]3(C)[C@H](CC[C@@H]4[C@@]5(C)CC[C@H](OC(C)=O)C(C)(C)[C@@H]5CC[C@]43C)[C@@H]12` showed an Activity (L6 [1]) of 8.5%.

For `CN(CCOc1ccc(CC2SC(=O)NC2=O)cc1)c1ccccn1` (stereo unspecified) [ROSIGLITAZONE], the Activity (L6 [1]) was 112.4% and the EC50 (L6 [5]) was 4.8 µM.

Work on `C=C(C=O)[C@@H]1CC[C@]2(C)CC[C@]3(C)[C@H](CC[C@@H]4[C@@]5(C)CC[C@H](OC(=O)C(Br)C(C)C)C(C)(C)[C@@H]5CC[C@]43C)[C@@H]12` (stereo partly specified) yielded an Activity (L6 [1]) of 3.1%.

With `C=C(C=O)[C@@H]1CC[C@]2(C)CC[C@]3(C)[C@H](CC[C@@H]4[C@@]5(C)CC[C@H](OC(=O)/C=C/c6ccccc6)C(C)(C)[C@@H]5CC[C@]43C)[C@@H]12` the Activity (HepG2) was “Active”, the Activity [4] was “inactive” and the Activity (L6 [1]) was 98.3%. For the same molecule, the Activity (L6 [5]) was “Dose-dependent effect”, the EC50 (L6 [5]) was 6.2 µM and the Activity (3T3-L1) was “Active”. The Activity (L6 [7]) was “Active” and the Activity [8] was “Active”.

`C=C(C=O)[C@@H]1CC[C@]2(C)CC[C@]3(C)[C@H](CC[C@@H]4[C@@]5(C)CC[C@H](OC(C)=O)C(C)(C)[C@@H]5CC[C@]43C)[C@@H]12` was tested, and the Activity (HepG2) was “Active”, the Activity [4] was “inactive” and the Activity (L6 [1]) was 114.1%. For the same molecule, the Activity (L6 [5]) was “Dose-dependent effect”, the EC50 (L6 [5]) was 5.2 µM and the “fold change (FC)” value (L6 [10]) was 4.5. For the same molecule, the Activity (3T3-L1) was “Active”, the Activity (L6 [7]) was “Active” and the Activity [8] was “Active”.

`CC(C)C(Br)C(=O)O[C@H]1CC[C@]2(C)[C@H]3CC[C@@H]4[C@H]5[C@H]([C@H]6C=NN(C(=O)C(Br)C(C)C)C6)CC[C@]5(C)CC[C@@]4(C)[C@]3(C)CC[C@H]2C1(C)C` (stereo partly specified) gave an Activity (L6 [1]) of 8.4%.

For `CC1(C)[C@@H](OC(=O)/C=C/c2ccccc2)CC[C@]2(C)[C@H]3CC[C@@H]4[C@H]5[C@H](C6C=NN(C(=O)/C=C/c7ccccc7)C6)CC[C@]5(C)CC[C@@]4(C)[C@]3(C)CC[C@@H]12` (stereo partly specified), the Activity (HepG2) was “Active”, the Activity [2] was “Active” and the Activity (L6 [3]) was “inactive”. For the same molecule, the Activity [4] was “inactive”, the Activity (L6 [1]) was 107.3% and the Activity (L6 [5]) was “Dose-dependent effect”. For the same molecule, the EC50 (L6 [5]) was 4.9 µM, the Activity [6] was “Active” and the Activity (3T3-L1) was “Active”. The Activity (L6 [7]) was “Active”, the Activity [8] was “Active” and the Activity [9] was “inactive”.

`CC1(C)[C@@H](O)CC[C@]2(C)[C@H]3CC[C@@H]4[C@H]5[C@H]([C@H]6C=NOC6c6ccccc6)CC[C@]5(C)CC[C@@]4(C)[C@]3(C)CC[C@@H]12` (stereo partly specified) gave an Activity (L6 [1]) of 13.2%.

In the case of `C#CCOCC(=C)[C@@H]1CC[C@]2(C)CC[C@]3(C)[C@H](CC[C@@H]4[C@@]5(C)CC[C@H](OC(C)=O)C(C)(C)[C@@H]5CC[C@]43C)[C@@H]12`, the Activity (L6 [1]) is reported as 19.2%.

Work on `CC1(C)[C@@H](O)CC[C@]2(C)[C@H]3CC[C@@H]4[C@H]5[C@H]([C@H]6C=NNC6)CC[C@]5(C)CC[C@@]4(C)[C@]3(C)CC[C@@H]12` yielded an Activity (L6 [1]) of 16.1%.

With `C=CC1=COC[C@@H]1[C@@H]1CC[C@]2(C)CC[C@]3(C)[C@H](CC[C@@H]4[C@@]5(C)CC[C@H](OC(C)=O)C(C)(C)[C@@H]5CC[C@]43C)[C@@H]12` the Activity (L6 [1]) was 2.1%.

In the case of `CC1(C)[C@@H](O)CC[C@]2(C)[C@H]3CC[C@@H]4[C@H]5[C@H]([C@@H](C=O)C(O)c6ccccc6)CC[C@]5(C)CC[C@@]4(C)[C@]3(C)CC[C@@H]12` (stereo partly specified), the Activity (L6 [1]) is reported as 6.4%.

Work on `CC(=O)O[C@H]1CC[C@]2(C)[C@H]3CC[C@@H]4[C@H]5[C@H]([C@@H]6C=COC6)CC[C@]5(C)CC[C@@]4(C)[C@]3(C)CC[C@H]2C1(C)C` yielded an Activity (L6 [1]) of 3.6%.

Molecule `C=C(C)[C@@H]1CC[C@]2(C)CC[C@]3(C)[C@H](CC[C@@H]4[C@@]5(C)CC[C@H](O)C(C)(C)[C@@H]5CC[C@]43C)[C@@H]12` [LUPEOL] has an Activity (L6 [1]) of 26.8%.
